Measured values taken from paper PMC3983374 (Journal of Medicinal Chemistry, 2014).

What was measured:
[1] = Rate of reaction of prodrugs with 4 mM GSH; format: in vitro ADME; conditions: for kGSH/kGSH (mean ± SD): rate with GSH alone, normalised to itself
[2] = target: PARP-1 enzyme (Homo sapiens, UniProt P09874); experiment: PARP-1 enzyme inhibition; format: biochemical; conditions: presence or absence of GSH (4 mM)/GSTP1 (40 nM)
[3] = system: A549 human lung adenocarcinoma xenografts; experiment: A549 xenograft tumor growth; format: in vivo, NCr nu/nu athymic mice; conditions: 92 μmol/kg intravenously, 2 times a week for 4 weeks; compared to 1 or saline controls
[4] = Analysis of metabolites in resected tumors; format: in vivo, NCr nu/nu athymic mice; conditions: resected tumors after 92 μmol/kg i.v., 2 times a week for 4 weeks
In short: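 A549 cells, passaged at most four times in RPMI 1640 with 10% FBS, were harvested at 70–80% confluence and implanted s.c. at 5 × 10^6 cells/0.2 mL PBS into NCr nu/nu mice. At about 3 mm × 3 mm, mice were randomised into groups of 12. Test compound was given by tail vein at 92 μmol/kg in 20 μL DMSO, twice weekly for 4 weeks. Tumours were removed at euthanasia right after the last dose and frozen immediately for metabolite analysis.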

[5] = system: A549 lung adenocarcinoma cells; experiment: Immunoblot analysis of glutathionylation, stress signaling and apoptosis; format: cell-based, human
In short: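 A549 lysates from cells treated with test compound (1 μM for the apoptosis markers) were immunoblotted for p38, eIF2α phosphorylation, CHOP, BiP, ATF4, p53 Ser15, Puma, and cleaved caspases 8, 3 and 7 and PARP. […] Blots are representative of at least three independent experiments.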

[6] = system: A549 cells; experiment: Colony forming assay; format: cell-based, human; conditions: A549, combination treatment of 14 and 13
[7] = system: A549 NSCLC cells; experiment: Cellular uptake and metabolism by LC/MS; format: in vitro ADME, human; conditions: A549, 10 μM, any time point from 5 min to 1 h
In short: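 A549 cells were plated in 75 cm2 flasks overnight at 37 °C, then exposed to 10 μM test compound for varying times. Cells were lysed by scraping in 10 mM HCl/acetonitrile, 5% sulfosalicylic acid was added, and samples were spun at 12000g for 15 min and filtered. Analysis was by Q-TOF LC/MS in positive ion mode: C18 column, water/acetonitrile/0.1% formic acid gradient, extracted ion chromatograms at [M+H]+, with a lysate spiked with authentic compound as reference.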

[8] = system: caspase 7; experiment: Activation of apoptosis; format: cell-based; conditions: same concentration of 5b and 1
[9] = system: recombinant GSTP1; experiment: GSTP1-catalyzed reaction of prodrug with GSH; format: in vitro ADME; conditions: recombinant GSTP1 versus GSH alone
In short: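 Kinetics were run at 37 °C by UV–visible spectrophotometry in 0.1 M phosphate buffer pH 7.4 with 50 μM DTPA and 4 mM GSH, with or without 40 nM GST. Substrate (typically 10 μM) was added after buffer and enzyme reached thermal equilibrium. Absorbance was followed at 302 nm, and the rate came from a first-order exponential fit.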

[10] = system: H1703 NSCLC cells; experiment: Alkaline Comet assay; format: cell-based, human; conditions: H1703, 24 h treatment, 5 μM
[11] = system: panel of NSCLC cell lines; experiment: Proliferation of panel of NSCLC cell lines; format: cell-based; conditions: Homo sapiens, read-out: IC50 range over panel of NSCLC cell lines
In short: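 Cell lines from ATCC were cultured per the supplier's protocol and tested by MTT assay per the kit protocol. Each concentration was run in six repeats, in at least two independent experiments. IC50 values were obtained by curve fitting.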

Chain of PARP-1 enzyme (P09874 whole entry): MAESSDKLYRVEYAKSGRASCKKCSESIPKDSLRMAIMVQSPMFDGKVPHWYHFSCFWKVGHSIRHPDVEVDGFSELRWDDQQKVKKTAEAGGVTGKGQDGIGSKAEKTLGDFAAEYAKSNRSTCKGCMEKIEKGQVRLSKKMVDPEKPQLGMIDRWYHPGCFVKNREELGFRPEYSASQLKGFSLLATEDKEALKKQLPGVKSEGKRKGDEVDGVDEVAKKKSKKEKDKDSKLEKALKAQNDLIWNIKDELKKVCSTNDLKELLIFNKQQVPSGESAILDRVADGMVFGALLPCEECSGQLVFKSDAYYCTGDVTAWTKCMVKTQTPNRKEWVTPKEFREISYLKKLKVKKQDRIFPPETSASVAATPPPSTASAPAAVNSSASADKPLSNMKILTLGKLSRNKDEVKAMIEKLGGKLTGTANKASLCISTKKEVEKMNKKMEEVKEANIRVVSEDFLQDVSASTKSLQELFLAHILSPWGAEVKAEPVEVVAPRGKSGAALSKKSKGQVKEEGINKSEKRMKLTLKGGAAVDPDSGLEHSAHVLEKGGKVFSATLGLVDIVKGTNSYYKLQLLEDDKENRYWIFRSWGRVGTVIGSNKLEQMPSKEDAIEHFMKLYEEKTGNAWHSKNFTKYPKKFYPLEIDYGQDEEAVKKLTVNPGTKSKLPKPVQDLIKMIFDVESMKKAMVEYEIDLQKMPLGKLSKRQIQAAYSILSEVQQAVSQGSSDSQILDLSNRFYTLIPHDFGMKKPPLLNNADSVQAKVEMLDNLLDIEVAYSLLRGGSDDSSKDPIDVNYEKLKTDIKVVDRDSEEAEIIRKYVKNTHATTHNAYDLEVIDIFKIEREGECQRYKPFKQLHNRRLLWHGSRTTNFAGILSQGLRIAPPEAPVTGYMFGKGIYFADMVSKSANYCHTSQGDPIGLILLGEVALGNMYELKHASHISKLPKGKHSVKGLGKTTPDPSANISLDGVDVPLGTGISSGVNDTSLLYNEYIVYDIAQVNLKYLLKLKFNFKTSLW

Compound: CCOC(=O)N1CCN(/[N+]([O-])=N/Oc2ccc([N+](=O)[O-])cc2[N+](=O)[O-])CC1 [Compound 2, O^2-(2,4-dinitrophenyl) 1-[(4-ethoxycarbonyl)piperazin-1-yl]diazen-1-ium-1,2-diolate, reference compound]
- kGSH/kGSH (mean ± SD) [1]: 1 ± 0.001

Compound: CN(C)/[N+]([O-])=N\Oc1cc(O/N=[N+](\[O-])N2CCN(C(=O)c3cc(Cc4n[nH]c(=O)c5ccccc45)ccc3F)CC2)c([N+](=O)[O-])cc1[N+](=O)[O-] [Compound 13]
- PARP-1 enzyme inhibition, activated versus prodrug [2]: Activated compound is a much better PARP-1 inhibitor than the prodrug
- effect on tumor growth [3]: significant reduction of the tumor growth
- parent drug and liberated PARP-1 inhibitor in tumors [4]: detected in some tumors
- kGSH/kGSH (mean ± SD) [1]: 1 ± 0.004
- time to caspase 8 activation ([5]; A549, 1 μM): ≤ 6 h
- time to detection of glutathione attached to protein ([5]; A549, nonreducing immunoblot): ≤ 1 h
- time to activation of stress kinase p38 ([5]; A549, phosphorylation persisted for 8 h): ≤ 15 min
- cytotoxicity in combination with 14 [6]: enhanced toxicity

Compound: CNc1ccc(C(=O)Oc2cc(O/N=[N+](\[O-])N(C)C)c([N+](=O)[O-])cc2[N+](=O)[O-])cc1 [Compound 8, PABA/NO, reference compound]
- kGSH/kGSH (mean ± SD) [1]: 1 ± 0.003

Compound: O=C(c1cc(Cc2n[nH]c(=O)c3ccccc23)ccc1F)N1CCN(/[N+]([O-])=N/Oc2ccc([N+](=O)[O-])cc2[N+](=O)[O-])CC1 [Compound 5b]
- parent compound in cell lysates [7]: not detected
- effect on tumor growth [3]: reduced growth of tumors to a lesser extent
- apoptotic signal (cleaved caspase 7) [8]: strong apoptotic signal
- parent drug and liberated PARP-1 inhibitor in tumors [4]: detected in some tumors
- parent compound still present ([1]; 4 mM GSH, after 2 half-lives, LC/MS): 25%
- kGSH/kGSH (mean ± SD) [1]: 1 ± 0.007
- enhancement of reaction with GSH when GSTP1 present [9]: over 10 fold
- DNA strand break damage (Comet assay) [10]: significant DNA strand break damage
- IC50 [11]: 3 to 20 µM

Compound: O=C(c1cc(Cc2n[nH]c(=O)c3ccccc23)ccc1F)N1CCN(C(=O)C2CC2)CC1 [Compound 1, olaparib, reference compound]
- apoptotic signal (cleaved caspase 7) [8]: did not trigger apoptosis

Compound: O=C(c1cccc(Cc2n[nH]c(=O)c3ccccc23)c1)N1CCN(/[N+]([O-])=N/Oc2ccc([N+](=O)[O-])cc2[N+](=O)[O-])CC1 [Compound 5a]
- IC50 [11]: 3 to 20 µM
